Values after ≈ are worked out from the molar mass of the structure shown. Where a SMILES comes first, the peptide text is derived from it. [ ]: non-standard residue; d: D form. The star is where a group is joined. Bip = N[C@@H](Cc1ccc(-c2ccccc2)cc1)C(=O)O; NHPhenethyl = c1ccc(CCN*)cc1; NHBn = c1ccc(CN*)cc1; NHiPr = CC(C)N*
Tests used:
[1] = Binding affinity to BSA 1 by isothermal titration calorimetry; parameters: species or system Bos taurus
Outline: (§1)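 ITC at 25 °C with 1 mL cell. Peptide (2.1 mM) injected in 20 aliquots of 5 µL, 400 s apart, into stirred (200 rpm) albumin (0.11 mM) in 50 mM Tris-HCl, 10 mM CaCl₂, pH 8.2. Dilution heats from peptide-into-buffer titrations were subtracted. First injection excluded. Isotherm fitted to a one-site model; KD = 1/Ka.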

Staphylococcus aureus [2] = experiment: Antibacterial activity against Staphylococcus aureus ATCC 25923 in presence of BSA 1 by microdilution method; type: functional
Outline: (§2)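 Standard broth microdilution MIC against S. aureus ATCC 25923 with albumin in the assay at 0.55 mM. Albumin grades: BSA I, essentially fatty acid and globulin free, ≥99%. BSA II ≥96%. HSA I, essentially fatty acid free, ~99%. HSA II ≥96%. Run in duplicate.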

Staphylococcus aureus [3] = experiment: Antibacterial activity against Staphylococcus aureus ATCC 25923 by microdilution method; type: functional
Outline: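 Standard broth microdilution MIC against S. aureus ATCC 25923, without albumin. Run in triplicate.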

Staphylococcus aureus [4] = experiment: Antibacterial activity against Staphylococcus aureus ATCC 25923 in presence of HSA 2 by microdilution method; type: functional; outline: as §2
Staphylococcus aureus [5] = experiment: Antibacterial activity against Staphylococcus aureus ATCC 25923 in presence of HSA 1 by microdilution method; type: functional; outline: as §2
[6] = Binding affinity to BSA 2 by isothermal titration calorimetry; parameters: species or system Bos taurus; outline: as §1
Staphylococcus aureus [7] = experiment: Antibacterial activity against Staphylococcus aureus ATCC 25923 in presence of BSA 2 by microdilution method; type: functional; outline: as §2
[8] = Binding affinity to HSA 1 by isothermal titration calorimetry; parameters: species or system Homo sapiens; outline: as §1
[9] = Binding affinity to HSA 2 by isothermal titration calorimetry; parameters: species or system Homo sapiens; outline: as §1

SMILES | Kd [1] | MIC (Staphylococcus aureus [2]) | MIC (Staphylococcus aureus [3]) | MIC (Staphylococcus aureus [4]) | MIC (Staphylococcus aureus [5]) | Kd [6] | MIC (Staphylococcus aureus [7]) | Kd [8] | Kd [9]
C[C@H](CNC(=O)[C@H](CCCNC(=N)N)NC(=O)[C@H](Cc1ccc(-c2ccccc2)cc1)NC(=O)[C@@H](N)CCCNC(=N)N)c1ccccc1 | 12.4 µM | 31 µg/mL | 4 µg/mL (≈ 5.96 µM) |  |  |  |  |  | 
C[C@@H](CNC(=O)[C@H](CCCNC(=N)N)NC(=O)[C@H](Cc1ccc(-c2ccccc2)cc1)NC(=O)[C@@H](N)CCCNC(=N)N)c1ccccc1 | 12.2 µM | 31 µg/mL | 4 µg/mL (≈ 5.96 µM) |  |  |  |  |  | 
N=C(N)NCCC[C@H](NC(=O)[C@H](Cc1ccc(-c2ccccc2)cc1)NC(=O)[C@@H](N)CCCNC(=N)N)C(=O)NCCCc1ccccc1 | 22.2 µM | 25 µg/mL | 2 µg/mL (≈ 2.98 µM) |  |  |  |  |  | 
CCN(Cc1ccccc1)C(=O)[C@H](CCCNC(=N)N)NC(=O)[C@H](Cc1ccc(-c2ccccc2)cc1)NC(=O)[C@@H](N)CCCNC(=N)N | 17.3 µM | 38 µg/mL | 5 µg/mL (≈ 7.45 µM) |  |  |  |  |  | 
N=C(N)NCCC[C@H](NC(=O)[C@H](Cc1ccc(-c2ccccc2)cc1)NC(=O)[C@@H](N)CCCNC(=N)N)C(=O)NCc1ccccc1 (H-Arg-[Bip]-Arg-NHBn) | 4.3 µM | 47 µg/mL | 5 µg/mL (≈ 7.78 µM) | 80 µg/mL | 40 µg/mL | 13 µM | 30 µg/mL | 15.7 µM | 15.5 µM
CC(C)NC(=O)[C@H](CCCNC(=N)N)NC(=O)[C@H](Cc1ccc(-c2ccccc2)cc1)NC(=O)[C@@H](N)CCCNC(=N)N (H-Arg-[Bip]-Arg-NHiPr) | 14.1 µM | 110 µg/mL | 47 µg/mL (≈ 79 µM) | 100 µg/mL | 113 µg/mL | 14.5 µM | 80 µg/mL | 10.8 µM | 18.2 µM

Continued, values first:

Kd [1] | MIC (Staphylococcus aureus [2]) | MIC (Staphylococcus aureus [3]) | MIC (Staphylococcus aureus [4]) | MIC (Staphylococcus aureus [5]) | Kd [6] | MIC (Staphylococcus aureus [7]) | Kd [8] | Kd [9] | SMILES
6.7 µM | 38 µg/mL | 7 µg/mL (≈ 10.7 µM) |  |  |  |  |  |  | CN(Cc1ccccc1)C(=O)[C@H](CCCNC(=N)N)NC(=O)[C@H](Cc1ccc(-c2ccccc2)cc1)NC(=O)[C@@H](N)CCCNC(=N)N
10 µM | 13 µg/mL | 2 µg/mL (≈ 2.73 µM) | 11 µg/mL | 6 µg/mL | 12.3 µM | 6 µg/mL | 10.4 µM | 15.9 µM | N=C(N)NCCC[C@H](NC(=O)[C@H](Cc1ccc(-c2ccccc2)cc1)NC(=O)[C@@H](N)CCCNC(=N)N)C(=O)N(Cc1ccccc1)Cc1ccccc1
11.1 µM | 47 µg/mL | 4 µg/mL (≈ 6.09 µM) |  |  |  |  |  |  | N=C(N)NCCC[C@H](NC(=O)[C@H](Cc1ccc(-c2ccccc2)cc1)NC(=O)[C@@H](N)CCCNC(=N)N)C(=O)NCCc1ccccc1 (H-Arg-[Bip]-Arg-NHPhenethyl)

Source: ChEMBL document CHEMBL1145426, “Albumin binding of short cationic antimicrobial micropeptides and its influence on the in vitro bactericidal effect” (J Med Chem, 2007)
